Laboratory results from ChEMBL document CHEMBL3997766, “Synthesis and pre-clinical studies of new amino-acid ester thiazolide prodrugs” (Eur J Med Chem, 2017).

Columns and labels:
[1] = tested on: Rattus norvegicus; experiment: Toxicity in Sprague-Dawley rat assessed as effect on tidal volume at 100 to 1000 mg/kg administered as single dose via oral gavage; type: organism-based; conditions: in vivo
Method in brief: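 Respiratory safety study: conscious rats, 3 groups of 6 (3M/3F), given single oral-gavage doses of 100, 300 or 1000 mg/kg, with an untreated control group. Respiratory rate (breaths per minute), tidal volume and minute volume were recorded, and mortality was noted.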

[2] = tested on: Rattus norvegicus; experiment: AUC (0 to t) in Sprague-Dawley rat assessed as Tizoxanide level in plasma at 6 mg/kg, iv administered as single dose; type: ADME, organism-based; conditions: in vivo
Method in brief: (§1)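 Plasma tizoxanide and tizoxanide glucuronide were measured and PK parameters derived. AUCs were dose-corrected to 30 mg/kg for bioavailability.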

[3] = tested on: Rattus norvegicus; experiment: Toxicity in Sprague-Dawley rat assessed as eosinophilic cytoplasmic bodies in epithelial cells of stomach at 10 to 75 mg/kg administered as oral gavage qd for 28 consecutive days followed by 2 weeks recovery period by microscopic method; type: organism-based; conditions: in vivo, 336 h
Method in brief: (§2)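 Sub-acute study in Sprague-Dawley rats dosed orally with a suspension at 10, 30 and 75 mg/kg once daily for 28 consecutive days. Four groups of up to 30 rats each (15M/15F).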

[4] = tested on: Plasma; experiment: Drug metabolism in Sprague-Dawley rat assessed as Tizoxanide in plasma at 28 mg/kg, po measured at 0.083 hrs post dose; type: ADME, organism-based; conditions: in vivo
[5] = tested on: Plasma; experiment: Prodrug activation in Sprague-Dawley rat assessed as tizoxanide formation in plasma at 6.3 mg/kg, iv administered as single dose measured after 5 mins; type: organism-based; conditions: in vivo
Method in brief: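 Rats in groups of three got a single oral dose (30 mg/kg) or a single intravenous injection (6 mg/kg). Serial blood samples were taken at 5, 10, 15 and 30 min and at 1, 2, 4, 8, 23 and 24 h post-dose for plasma drug and glucuronide levels. Bioavailability came from oral versus intravenous AUC after dose correction to 30 mg/kg.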

[6] = tested on: Canis familiaris; experiment: Toxicity in Beagle dog assessed as decrease in cholesterol level at 25 mg/kg, po administered as gelatin capsule once daily for 28 days followed by two weeks of recovery period; type: organism-based, Canis lupus familiaris; conditions: in vivo, 672 h
Method in brief: (§3)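 Sub-acute study in Beagle dogs dosed orally by gelatin capsule at 5, 15 and 25 mg/kg once a day for 28 consecutive days.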

[7] = tested on: Rattus norvegicus; experiment: Toxicity in Sprague-Dawley rat assessed as hemorrhage in stomach at 75 mg/kg administered as oral gavage qd for 28 consecutive days followed by 2 weeks recovery period by microscopic method; type: organism-based; conditions: in vivo, 336 h; method in brief: as §2
[8] = tested on: Rattus norvegicus; experiment: Toxicity in Sprague-Dawley rat assessed as effect on food consumption at 10 to 75 mg/kg administered as oral gavage qd for 28 consecutive days measured once per week during compound dosing; type: organism-based; conditions: in vivo
Method in brief: (§4)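 Sub-acute study in Sprague-Dawley rats: 10, 30 or 75 mg/kg given orally once a day for 28 consecutive days as a yellow suspension. There were 4 groups of up to 30 rats each (15M/15F), including a control. Body weight, clinical observations and terminal findings were assessed.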

[9] = tested on: Rattus norvegicus; experiment: Neurotoxicity in Sprague-Dawley rat assessed as decrease in pain response at 1000 mg/kg administered as single dose via oral gavage after 4 to 24 hrs; type: toxicity, organism-based; conditions: in vivo
Method in brief: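 Three groups of 10 rats (5M/5F) received a single dose by oral gavage of 100, 300 or 1000 mg/kg, and an untreated group served as control. Clinical signs of CNS effects were recorded at 4 and 24 h after treatment.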

[10] = tested on: Rattus norvegicus; experiment: Toxicity in Sprague-Dawley rat assessed as mucosal hyperplasia in duodenum at 75 mg/kg administered as oral gavage qd for 28 consecutive days measured on day 29 by microscopic method; type: organism-based; conditions: in vivo
Method in brief: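 Sub-acute oral toxicity study in Sprague-Dawley rats. The drug was given once daily for 28 consecutive days at 10, 30 or 75 mg/kg, formulated as a suspension. There were 4 groups of up to 30 rats each (15 male, 15 female). The study evaluated systemic exposure to the drug.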

[11] = tested on: Canis familiaris; experiment: Toxicity in Beagle dog assessed as early death at 5 to 25 mg/kg, po administered as gelatin capsule once daily for 28 days measured on day 29; type: organism-based, Canis lupus familiaris; conditions: in vivo, 672 h
Method in brief: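 Sub-acute study in Beagle dogs: 5, 15 or 25 mg/kg/day given orally in a single gelatin capsule once a day for 28 consecutive days to assess systemic exposure and toxicity, with NOAEL determination.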

[12] = tested on: Rattus norvegicus; experiment: Toxicity in Sprague-Dawley rat assessed as decrease in absolute kidney weight at 75 mg/kg administered as oral gavage qd for 28 consecutive days measured on day 29; type: organism-based; conditions: in vivo; method in brief: as §2
[13] = tested on: Canis familiaris; experiment: Toxicity in Beagle dog assessed as decrease in cholesterol level up to 25 mg/kg, po administered as gelatin capsule once daily for 28 days measured on day 29; type: organism-based, Canis lupus familiaris; conditions: in vivo, 672 h; method in brief: as §3
[14] = tested on: Rattus norvegicus; experiment: Toxicity in Sprague-Dawley rat assessed as decrease in prothrombine time at 10 to 75 mg/kg administered as oral gavage qd for 28 consecutive days followed by 2 weeks recovery period measured on day 43; type: organism-based; conditions: in vivo, 336 h; method in brief: as §2
[15] = tested on: Canis familiaris; experiment: Cardiotoxicity in Beagle dog up to 25 mg/kg, po administered as gelatin capsule once daily for 28 days measured 1 hr post last dose on one of last 3 days of dosing; type: toxicity, organism-based, Canis lupus familiaris; conditions: in vivo
Method in brief: (§5)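 Beagle dogs received the drug orally in a single gelatin capsule at 5, 15 or 25 mg/kg once daily for 28 consecutive days in a sub-acute toxicity study assessing systemic exposure.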

[16] = tested on: Canis familiaris; experiment: Drug metabolism in Beagle dog assessed as tizoxanide-glucuronide level in plasma administered orally as gelatin capsule once daily for 28 days measured on day 1 and 29; type: ADME, Canis lupus familiaris; conditions: po, 672 h; method in brief: as §5
[17] = tested on: Canis familiaris; experiment: Toxicity in Beagle dog up to 25 mg/kg, po administered as gelatin capsule once daily for 28 days measured on day 29; type: organism-based, Canis lupus familiaris; conditions: in vivo, 672 h; method in brief: as §3
[18] = tested on: Rattus norvegicus; experiment: Toxicity in Sprague-Dawley rat assessed as mixed cell inflammation in stomach at 30 to 75 mg/kg administered as oral gavage qd for 28 consecutive days measured on day 29 by microscopic method; type: organism-based; conditions: in vivo; method in brief: as §4
[19] = tested on: Rattus norvegicus; experiment: Elimination half life in Sprague-Dawley rat assessed as Tizoxanide level in plasma at 6.3 mg/kg, iv administered as single dose; type: ADME, organism-based; conditions: in vivo
[20] = tested on: Rattus norvegicus; experiment: Toxicity in Sprague-Dawley rat assessed as epithelial hyperplasia in stomach at 75 mg/kg administered as oral gavage qd for 28 consecutive days followed by 2 weeks recovery period by microscopic method; type: organism-based; conditions: in vivo, 336 h; method in brief: as §2
[21] = tested on: Rattus norvegicus; experiment: AUC (0 to t) in Sprague-Dawley rat assessed as Tizoxanide level at 30 mg/kg, po administered as single dose; type: ADME, organism-based; conditions: in vivo; method in brief: as §1
[22] = tested on: Rattus norvegicus; experiment: Cmax in Sprague-Dawley rat assessed as tizoxanide-glucuronide level in plasma at 30 mg/kg, po administered as single dose; type: ADME, organism-based; set-up: dose 30 mg/kg, route oral; conditions: in vivo
Method in brief: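 Rats in groups of three received one compound as a single oral dose (30 mg/kg) or a single intravenous injection (6 mg/kg), with four compounds studied separately. Serial blood samples were drawn at 5, 10, 15 and 30 min and at 1, 2, 4, 8, 23 and 24 h post-dose. Plasma parent drug and metabolites were quantified and PK parameters were derived.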

[23] = tested on: Canis familiaris; experiment: Toxicity in Beagle dog up to 25 mg/kg, po administered as gelatin capsule once daily for 28 days measured on day 29 followed by two weeks of recovery period; type: organism-based, Canis lupus familiaris; conditions: in vivo, 672 h; method in brief: as §3
[24] = tested on: Rattus norvegicus; experiment: Toxicity in Sprague-Dawley rat administered via oral gavage qd for 28 consecutive days; conditions: in vivo; method in brief: as §4
[25] = tested on: Rattus norvegicus; experiment: Toxicity in Sprague-Dawley rat assessed as decrease in serum alanine transferase level at 75 mg/kg administered as oral gavage qd for 28 consecutive days followed by 2 weeks recovery period measured on day 43; type: organism-based; conditions: in vivo, 336 h; method in brief: as §2
[26] = tested on: Rattus norvegicus; experiment: AUC (0 to t) in male Sprague-Dawley rat assessed as Tizoxanide-glucuronide level in plasma at 6 mg/kg, iv administered as single dose; type: ADME, organism-based; conditions: in vivo; method in brief: as §1

`CC(C)(C)[C@H](N)C(=O)Oc1ccccc1C(=O)Nc1ncc([N+](=O)[O-])s1.Cl` was tested, and the Activity [1] was “Toxic”, the AUCt [2] was 5210 ng·h/mL and the Activity [3] was “Non-Toxic”. For the same compound, the Drug metabolism [4] was “Metabolite_Detected”, the Drug metabolism [5] was “Metabolite_Detected” and the Activity [6] was “Non-Toxic”. The Activity [7] was “Non-Toxic”, the Activity [8] was “Non-Toxic” and the Activity [9] was “Toxic”. The Activity [10] was “Toxic”, the Activity [11] was “Non-Toxic” and the Activity [12] was “Toxic”. For the same compound, the Activity [13] was “Toxic”, the Activity [14] was “Toxic” and the Activity [15] was “Non-Toxic”. For the same compound, the Drug metabolism [16] was “Dose-dependent effect”, the Activity [17] was “Non-Toxic” and the Activity [18] was “Toxic”. For the same compound, the “beta t1/2” value [19] was 22.8 min, the Activity [20] was “Non-Toxic” and the AUCt [21] was 3120 ng·h/mL. For the same compound, the Cmax [22] was 18600 ng/mL, the Activity [23] was “Non-Toxic” and the NOAEL [24] was 10 mg/kg. The Activity [25] was “Toxic” and the AUCt [26] was 13600 ng·h/mL.
